From ChEMBL document CHEMBL1157487, “Discovery of potent CCR4 antagonists: Synthesis and structure-activity relationship study of 2,4-diaminoquinazolines” (Bioorg Med Chem, 2008)

Columns and labels:
[1] = target: T1, C-C chemokine receptor type 4 (Homo sapiens) (UniProt P51679); assay: Antagonist activity at human CCR4 receptor expressed in mouse B300-19 cells at 1 uM by [35S]GTPgammaS binding assay; type: functional, cell-based
T1 sequence (whole entry): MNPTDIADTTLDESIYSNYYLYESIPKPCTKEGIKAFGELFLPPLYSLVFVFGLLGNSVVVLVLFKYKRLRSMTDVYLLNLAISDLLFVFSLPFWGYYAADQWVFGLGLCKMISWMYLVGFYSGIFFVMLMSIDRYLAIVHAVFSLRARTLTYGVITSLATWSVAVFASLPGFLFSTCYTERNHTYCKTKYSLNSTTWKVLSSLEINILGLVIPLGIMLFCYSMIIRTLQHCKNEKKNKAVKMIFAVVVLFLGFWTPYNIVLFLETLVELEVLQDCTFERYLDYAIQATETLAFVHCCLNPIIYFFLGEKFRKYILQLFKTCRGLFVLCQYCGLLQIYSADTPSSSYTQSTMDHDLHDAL
Outline: (§1)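 Membranes from human CCR4-expressing B300-19 cells (1 µg protein/well) with 150 pM [35S]GTPγS, 2 µM GDP, 3 nM MDC (CCL22), WGA SPA beads, test compound in 20 mM Hepes-NaOH pH 7.05, 100 mM NaCl, 5 mM MgCl2, 0.2% BSA; 1.5 h, 25 °C. Percent inhibition against no-compound and no-CCL22 controls. Duplicate, four concentrations, usually two determinations averaged. IC50 by non-linear fitting.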

[2] = target: T1, C-C chemokine receptor type 4 (Homo sapiens); assay: Displacement of [125I]CCl22 from human CCR4 receptor expressed in mouse B300-19 cells at 1 uM by SPA; type: cell-based
Outline: (§2)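 SPA on whole human CCR4-expressing B300-19 cells (2×10^5/well) with 25 pM [125I]CCL22 and WGA SPA beads, test compound, in 50 mM Hepes pH 7.4, 5 mM MgCl2, 1 mM CaCl2, 0.1% BSA; 2 h, 25 °C. Nonspecific binding defined with 10 nM unlabeled CCL22. Duplicate, four concentrations, usually two determinations averaged. IC50 by non-linear curve fitting.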

[3] = target: T2, C-C chemokine receptor type 4 (Homo sapiens, UniProt P51679); assay: Antagonist activity at human CCR4 receptor expressed in mouse B300-19 cells by [35S]GTPgammaS binding assay; type: functional, cell-based; outline: as §1
T2 sequence (P51679 whole entry): T1 sequence (whole entry)

[4] = target: T3, C-C chemokine receptor type 4 (Mus musculus) (UniProt P51680); assay: Antagonist activity at mouse CCR4 receptor expressed in mouse B300-19 cells assessed as CCL22-induced chemotaxis by bioluminescent assay; type: functional, cell-based
T3 sequence (whole entry): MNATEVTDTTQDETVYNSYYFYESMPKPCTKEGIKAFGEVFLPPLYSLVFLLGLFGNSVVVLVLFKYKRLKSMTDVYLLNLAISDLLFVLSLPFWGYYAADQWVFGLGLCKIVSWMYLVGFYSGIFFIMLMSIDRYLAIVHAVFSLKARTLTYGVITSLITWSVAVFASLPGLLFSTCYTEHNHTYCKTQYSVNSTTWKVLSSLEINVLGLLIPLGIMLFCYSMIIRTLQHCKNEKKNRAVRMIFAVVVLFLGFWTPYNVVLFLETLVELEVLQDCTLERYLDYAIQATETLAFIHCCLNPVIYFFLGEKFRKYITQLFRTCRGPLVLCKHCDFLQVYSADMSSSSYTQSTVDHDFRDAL
Outline: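 Chemotaxis of B300-19 stable transformants carrying mouse CCR4 cDNA, suspended at 5×10^6 cells/mL in RPMI 1640 plus 0.1% BSA with test compound; 1 nM mouse CCL22 in lower wells, 5-µm pore filters, 3 h at 37 °C, 5% CO2. Migrated cells counted by ATP bioluminescence. Triplicate at four concentrations. IC50 from non-linear curve fit.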

[5] = target: T1, C-C chemokine receptor type 4 (Homo sapiens); assay: Antagonist activity at human CCR4 receptor expressed in mouse B300-19 cells assessed as CCL22-induced chemotaxis by bioluminescent assay; type: functional, cell-based
Outline: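 Stably transfected B300-19 cells (human CCR4 cDNA, G418 selection) at 5×10^6 cells/mL in RPMI 1640 with 0.1% BSA, pretreated with test compound; placed over 3 nM human CCL22 in 5-µm-pore polycarbonate filter chambers, 3 h, 37 °C, 5% CO2. Migrated cells quantified by ATP bioluminescence. Controls without compound or without CCL22. Triplicate, four concentrations. IC50 by non-linear curve fitting.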

[6] = target: T1, C-C chemokine receptor type 4 (Homo sapiens); assay: Antagonist activity at human CCR4 receptor expressed in mouse B300-19 cells assessed as CCL22-induced chemotaxis at 1 uM by bioluminescent assay; type: functional, cell-based
[7] = target: T2, C-C chemokine receptor type 4; assay: Displacement of [125I]CCl22 from human CCR4 receptor expressed in mouse B300-19 cells by SPA; type: cell-based; outline: as §2
[8] = Cytotoxicity against CCR4 expressing mouse B300-19 cells at 3 uM after 12 hrs by alamar blue assay; type: cell-based; settings: b300-19, 12 h
Outline: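 CCR4-expressing B300-19 cells (5×10^4/well) in RPMI 1640 with 10% FBS, 2-mercaptoethanol and antibiotics, 37 °C, 5% CO2, exposed to 0.3–10 µM compound for 12 h, then Alamar Blue for 4 h; fluorescence read at excitation 570 and emission 600 nm. Viability relative to untreated wells; minimum cytotoxic dose is the concentration lowering viability below 70%.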

SMILES | inhibition [1] [%] | inhibition [2] [%] | IC50 [3] [nM] | Activity [4] [µM] | Activity [5] [µM] | inhibition [6] [%] | IC50 [7] [nM] | Activity [8]
COc1cc2nc(N3CCC(N4CCCC4)CC3)nc(N(C)C)c2cc1OC | < 0 | < 0 |  |  |  |  |  | 
COc1ccc2c(NC3CCCCCC3)nc(N3CCC(N4CCCC4)CC3)nc2c1 | 10 |  | 13 | 0.22 | 0.12 |  |  | 
COc1cc2nc(N(C)CCc3ccccc3)nc(NC3CCCCCC3)c2cc1OC | < 0 | < 0 |  |  |  |  |  | 
COc1cc2nc(C3CCN(C4CCCCC4)CC3)nc(NC3CCCCCC3)c2cc1OC | 10 |  | 510 |  |  | 12 |  | 
COc1cc2nc(N3CCC(N(C)C4CCCC4)CC3)nc(NC3CCCCCC3)c2cc1OC | 10 | 0 | 18 | 0.35 | 0.12 |  |  | 
COc1cc2nc(NCCCN3CCCC3=O)nc(NC3CCCCCC3)c2cc1OC | 8 | 8 |  |  |  |  |  | 
COc1cc2nc(NCCN3CCCCC3)nc(NC3CCCCCC3)c2cc1OC | 1 | 18 |  |  |  |  |  | 
COc1cc2nc(N3CCC(N4CCCC4)CC3)nc(N3CCOCC3)c2cc1OC | < 0 | 2 |  |  |  |  |  | 
CCNc1nc(N2CCC(N3CCCC3)CC2)nc2cc(OC)c(OC)cc12 | 3 | < 0 |  |  |  |  |  | 
COc1cc2nc(NC(C)C)nc(NC3CCCCCC3)c2cc1OC | < 0 | 6 |  |  |  |  |  | 
COc1cc2nc(N3CCN(C(C)C)CC3)nc(NC3CCCCCC3)c2cc1OC | 68 | 68 | 220 |  |  |  | 660 | 
COc1cc2nc(N3CCOCC3)nc(NC3CCCCCC3)c2cc1OC | < 0 | 8 |  |  |  |  |  | 
COc1cc2nc(NCCCN3CCCC3)nc(NC3CCCCCC3)c2cc1OC | 35 | 16 |  |  |  |  |  | 
COc1cc2nc(NCCc3ccccc3)nc(NC3CCCCCC3)c2cc1OC | 16 | < 0 |  |  |  |  |  | 
COc1cc2nc(N3CCC(N4CCCC4)CC3)nc(N3CCCCC3)c2cc1OC | 8 | 19 |  |  |  |  |  | 
COc1cc2nc(N3CCN(C)CC3)nc(NC3CCCCCC3)c2cc1OC | 13 | < 0 |  |  |  |  |  | 
COc1cc2nc(NCc3ccccc3)nc(NC3CCCCCC3)c2cc1OC | 13 | < 0 |  |  |  |  |  | 
COc1cc2nc(NCc3cccs3)nc(NC3CCCCCC3)c2cc1OC | 0 | < 0 |  |  |  |  |  | 
COc1cc2nc(N3CCC(N(C)C)CC3)nc(NC3CCCCCC3)c2cc1OC | 65 | 77 | 260 |  |  |  | 730 | 
COc1cc2nc(N3CCN(C4CCCCC4)CC3)nc(NC3CCCCCC3)c2cc1OC | 10 | 0 | 55 | 0.21 | 0.23 |  |  | 
COc1cc2nc(N3CCC(C(N)=O)CC3)nc(NC3CCCCCC3)c2cc1OC | 17 | < 0 |  |  |  |  |  | 
COc1cc2nc(N3CCC(C)CC3)nc(NC3CCCCCC3)c2cc1OC | 12 | 15 |  |  |  |  |  | 
COc1ccc2nc(N3CCC(N4CCCC4)CC3)nc(NC3CCCCCC3)c2c1 | 10 |  | 31 | 0.8 | 0.41 |  |  | 
COc1cc2nc(N3CCC(O)CC3)nc(NC3CCCCCC3)c2cc1OC | < 0 | 3 |  |  |  |  |  | 
COc1cc2nc(N3CCC(NC4CCCC4)CC3)nc(NC3CCCCCC3)c2cc1OC | < 0 | 4 | 13 |  | 0.1 |  |  | 
c1ccc2c(NC3CCCCCC3)nc(N3CCC(N4CCCC4)CC3)nc2c1 | 10 |  | 200 |  | 1.4 |  |  | 
COc1cc2nc(N3CCCCC3)nc(NC3CCCCCC3)c2cc1OC | 7 | 11 |  |  |  |  |  | 

Second part, led by results:

inhibition [1] [%] | inhibition [2] [%] | IC50 [3] [nM] | Activity [4] [µM] | Activity [5] [µM] | inhibition [6] [%] | IC50 [7] [nM] | SMILES | Activity [8]
10 | 0 | 32 | 0.6 | 0.31 |  |  | COc1cc2nc(N3CCC(N4CCC(F)CC4)CC3)nc(NC3CCCCCC3)c2cc1OC | 
7 | 7 |  |  |  |  |  | COc1cc2nc(N3CCN(c4ccccc4)CC3)nc(NC3CCCCCC3)c2cc1OC | 
10 | 6 |  |  |  |  |  | CCOC(=O)N1CCC(Nc2nc(N3CCC(N4CCCC4)CC3)nc3cc(OC)c(OC)cc23)CC1 | 
10 | < 0 |  |  |  |  |  | COc1cc2nc(N3CCC(N4CCCC4)CC3)nc(NCc3ccccc3)c2cc1OC | 
7 | 4 |  |  |  |  |  | COc1cc2nc(N3CCC(N4CCCC4)CC3)nc(NCCc3ccccc3)c2cc1OC | 
18 | 17 |  |  |  |  |  | COc1cc2nc(N3CCC(N4CCCC4)CC3)nc(NC3CCCC3)c2cc1OC | 
71 | 54 | 200 |  |  |  | 1200 | COc1cc2nc(N3CCC(N4CCCC4)CC3)nc(NC3CCCCCCC3)c2cc1OC | 
71 | 54 | 480 |  |  |  | 1900 | COc1cc2nc(N3CCC(N4CCCC4)CC3)nc(NC3CCCCC3)c2cc1OC | 
92 | 100 | 18 | 0.039 | 0.14 |  | 73 | COc1cc2nc(N3CCC(N4CCCCC4)CC3)nc(NC3CCCCCC3)c2cc1OC | 
4 | < 0 |  |  |  |  |  | COc1cc2nc(N3CCC(N4CCCC4)CC3)nc(NC3CCN(Cc4ccccc4)CC3)c2cc1OC | 
11 | < 0 |  |  |  |  |  | COc1cc2nc(N3CCC(N4CCCC4)CC3)nc(NC3CCC(C(C)(C)C)CC3)c2cc1OC (stereo unspecified) | 
93 | 100 | 19 | 0.13 | 0.2 |  | 70 | COc1cc2nc(N3CCC(N4CCCC4)CC3)nc(NC3CCCCCC3)c2cc1OC | Toxic
1 | < 0 |  |  |  |  |  | COc1cc2nc(N3CCC(Cc4ccccc4)CC3)nc(NC3CCCCCC3)c2cc1OC | 
16 | 16 |  |  |  |  |  | COc1cc2nc(N3CCC(N4CCCC4)CC3)nc(NC3CCCCNC3=O)c2cc1OC (stereo unspecified) | 
